KCNQ1 act: potentiators or activators of human KCNQ1 potassium channel; actives 0.35% (n = 310,000); CHO-K1 KCNQ1, thallium flux FluxOR fluorescence; active compounds read high; P51787; B-score at 10 µM; AID 2648;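 active = fluorescence ratio B-score, a plate-corrected score, at least three library SD, with initial intensity B-score within 5 SD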
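Test system: CHO-K1 cells stably expressing KCNQ1 / Medium: assay buffer / Also added: depolarizing K+/Tl+ stimulus, K2SO4 and Tl2SO4 each 12.5 mM in 5x stock / Incubation: 90 min dye loading and 20 min compound exposure, both at room temperature / Signal: thallium influx via FluxOR fluorescence, kinetic imaging / Evaluation: B score of baseline-normalized fluorescence ratio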
KCNK3 inh: human KCNK3 channel inhibition, primary screen | O14649 | CHO-KCNK3 thallium flux, FluxOR fluorescence; active compounds read low | B-score at 10 µM | actives 0.84% (n = 340,000) | AID 602410;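 active = B-score under library mean minus 4 SD, starting fluorescence ratio at most library mean plus 5 SD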;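 note: more negative B-score means stronger inhibition of thallium flux through KCNK3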
Cl transport mod: modulates chloride dependent transport by human KCC2 | AID 1456 | KCC2 cells, thallium flux FluoZin-2 fluorescence | B-score of Tl+ flux slope (higher = more flux/activation; lower = inhibition) at 10 µM | Q9H2X9 | actives 2.2% (n = 190,000);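 active = thallium flux slope and its plate-corrected score both differing from the plate sample mean at a set confidence after two filtering rounds, in either direction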;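 note: slope of fluorescence scaled to starting intensity during 10 to 20 s after thallium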
Target sequence (Q9H2X9 whole entry, looked up): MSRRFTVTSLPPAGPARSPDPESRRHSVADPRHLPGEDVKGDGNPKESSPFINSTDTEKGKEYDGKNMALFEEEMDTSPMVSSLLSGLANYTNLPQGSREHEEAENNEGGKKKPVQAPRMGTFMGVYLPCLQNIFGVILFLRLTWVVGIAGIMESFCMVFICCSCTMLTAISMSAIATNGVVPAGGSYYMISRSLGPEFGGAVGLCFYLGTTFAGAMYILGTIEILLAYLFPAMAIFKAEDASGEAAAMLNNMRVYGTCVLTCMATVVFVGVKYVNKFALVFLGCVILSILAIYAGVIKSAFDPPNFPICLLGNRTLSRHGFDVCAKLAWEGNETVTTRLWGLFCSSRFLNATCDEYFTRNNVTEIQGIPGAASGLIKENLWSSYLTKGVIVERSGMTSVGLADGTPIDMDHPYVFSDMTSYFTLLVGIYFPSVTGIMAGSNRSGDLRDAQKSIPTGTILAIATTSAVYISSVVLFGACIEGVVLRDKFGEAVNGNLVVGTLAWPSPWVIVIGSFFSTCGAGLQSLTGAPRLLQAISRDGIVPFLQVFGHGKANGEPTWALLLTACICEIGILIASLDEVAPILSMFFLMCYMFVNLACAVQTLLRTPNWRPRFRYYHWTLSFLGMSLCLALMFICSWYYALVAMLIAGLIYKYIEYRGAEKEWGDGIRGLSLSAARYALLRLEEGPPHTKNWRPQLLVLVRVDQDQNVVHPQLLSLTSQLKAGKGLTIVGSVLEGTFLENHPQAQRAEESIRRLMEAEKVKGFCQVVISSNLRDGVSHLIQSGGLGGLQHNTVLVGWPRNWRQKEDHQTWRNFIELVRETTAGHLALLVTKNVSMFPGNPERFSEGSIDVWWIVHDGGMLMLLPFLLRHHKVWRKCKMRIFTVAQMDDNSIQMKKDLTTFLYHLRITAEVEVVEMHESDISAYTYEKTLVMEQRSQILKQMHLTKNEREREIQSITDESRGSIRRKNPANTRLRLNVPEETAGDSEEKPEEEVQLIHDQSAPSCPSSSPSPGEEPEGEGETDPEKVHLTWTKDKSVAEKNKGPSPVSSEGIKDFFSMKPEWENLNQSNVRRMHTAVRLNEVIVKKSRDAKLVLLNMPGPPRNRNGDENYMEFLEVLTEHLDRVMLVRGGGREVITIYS
hERG protect: shields human hERG channel from block by proarrhythmic agents; Q12809; CHO-hERG, FluxOR thallium flux, dofetilide IC70 present; activation (rescue from dofetilide block), less the hit threshold, % at 10 µM; actives 0.51% (n = 310,000);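 active = activation above the mean of controls blocked by dofetilide plus 5 SD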;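 note: thallium influx through hERG after potassium depolarization seen as dye fluorescence rise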
KCNQ1 inh: blocks the human KCNQ1 potassium channel; P51787; CHO-K1 KCNQ1, FluxOR thallium flux fluorescence; active compounds read high; B-score at 10 µM; actives 1.3% (n = 310,000);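 active = compounds whose thallium flux B-score, printed positive for inhibition, exceeds three library SD while starting fluorescence stays within three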;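 note: channel opened by potassium depolarization with thallium stimulus after 20 min compound exposure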
KCNK9 inh: inhibitors of human KCNK9 two-pore domain potassium channel; actives 1.2% (n = 310,000); Q9NPC2; HEK293 KCNK9, FluxOR thallium flux fluorescence; active compounds read low; B-score at 10 µM;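 active = ratio B-score over 3 SD below the library mean, with starting fluorescence within 5 SD of its mean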;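 note: negative B-score means less thallium flux so channel inhibition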
Hits are given with their value. Only some compounds are listed: those with a hit (about 4.1% of all), similar ones and a draw of the others.

`CCn1c(O)c(C=Nc2ccc(N3CCOCC3)cc2)c(=O)n(CC)c1=S` gave KCNQ1 act inactive, KCNK3 inh inactive, Cl transport mod inactive, hERG protect inactive, KCNQ1 inh 7 and KCNK9 inh inactive.
For O=c1[nH]c(=S)n(CCC2=CCCCC2)c(O)c1C=NC1CCN(Cc2ccccc2)CC1 the results were KCNQ1 act inactive, KCNK3 inh inactive, Cl transport mod inactive, hERG protect inactive, KCNQ1 inh 7 and KCNK9 inh inactive.
`COc1cccc(CCNCc2c(F)cccc2F)c1` gave KCNQ1 act inactive, KCNK3 inh inactive, Cl transport mod inactive, hERG protect inactive, KCNQ1 inh inactive and KCNK9 inh inactive.
COC(=O)C1=C(c2ccc(S(C)(=O)=O)cc2)C[C@@H]2CC[C@H]1N2C(=O)N1CCCCC1 was read as KCNQ1 act inactive, KCNK3 inh inactive, hERG protect inactive, KCNQ1 inh inactive and KCNK9 inh inactive.
Screening O=C(Cc1ccccc1)N1CCN(CCCc2ccccc2)CC1 returned KCNQ1 act inactive, KCNK3 inh inactive, hERG protect inactive, KCNQ1 inh inactive and KCNK9 inh inactive.
`O=C1c2ccccc2C2(c3ccc(Cl)cc3)NCCN12` (configuration not stated) gave KCNQ1 act inactive, KCNK3 inh inactive, Cl transport mod inactive, hERG protect 4.8, KCNQ1 inh inactive and KCNK9 inh inactive.
For Oc1c(Br)cc(Br)cc1Oc1ccc(Br)cc1Br the results were KCNQ1 act inactive, Cl transport mod 6, hERG protect inactive, KCNQ1 inh inactive and KCNK9 inh inactive.
For Cc1cccc(CN2CCCN(Cc3ccc(Cl)cc3)S2(=O)=O)c1 the results were KCNQ1 act inactive, KCNK3 inh inactive, hERG protect inactive, KCNQ1 inh inactive and KCNK9 inh inactive.
Screening N#CC(C#N)=NNc1ccc(-n2ccc(C(F)(F)F)n2)cc1 returned KCNQ1 act inactive, KCNK3 inh inactive, Cl transport mod inactive, hERG protect inactive, KCNQ1 inh 7 and KCNK9 inh inactive.
For CCCn1c(C)c(C(=O)c2cccc3ccccc23)c2ccccc21 the results were KCNK3 inh -11.
`Cc1cc(Oc2ccc(C(F)(F)F)cc2[N+](=O)[O-])c2c3c(c(=O)oc2c1)CCCC3` gave KCNQ1 act inactive, KCNK3 inh inactive, Cl transport mod inactive, hERG protect inactive, KCNQ1 inh inactive and KCNK9 inh inactive.
C/C1=C\[C@@H](C)C/C=C/[C@H]2[C@@H]3O[C@]3(C)[C@@H](C)[C@H]3[C@H](Cc4c[nH]c5ccccc45)NC(=O)[C@]32C(=O)/C=C/C(=O)[C@@H]1O was read as KCNQ1 act 22, KCNK3 inh inactive, Cl transport mod inactive, hERG protect inactive, KCNQ1 inh inactive and KCNK9 inh inactive.
`O=[N+]([O-])c1ccccc1-c1cc(-c2ccccc2)cc(-c2ccccc2)[n+]1Cc1ccccc1Cl` gave KCNQ1 act inactive, hERG protect inactive, KCNQ1 inh 8 and KCNK9 inh -8.
`Cn1cccc1CNCCc1ccccc1` gave KCNQ1 act inactive, Cl transport mod inactive, hERG protect 6.4, KCNQ1 inh inactive and KCNK9 inh inactive.
Screening CCCC(=O)C1C(=O)NC(=O)NC1=O returned KCNQ1 act inactive, KCNK3 inh inactive, Cl transport mod inactive, hERG protect inactive, KCNQ1 inh inactive and KCNK9 inh inactive.
For O=[N+]([O-])c1cc(S(=O)(=O)c2ccc(O)c([N+](=O)[O-])c2)ccc1O the results were KCNQ1 act inactive, KCNK3 inh inactive, Cl transport mod inactive, hERG protect inactive, KCNQ1 inh inactive and KCNK9 inh inactive.
Screening COc1ccc2c(c1)C(c1ccc(N(CCCl)CCCl)cc1)=NCC2 returned KCNK3 inh -8.7.
COc1ccc(CC(C)NCCC(c2ccccc2)c2ccccc2)cc1 (configuration not stated) was read as KCNQ1 act inactive, KCNK3 inh inactive, hERG protect inactive, KCNQ1 inh 6 and KCNK9 inh inactive.
For CC1N=C(c2ccccc2Cl)c2cc(Br)ccc2NC1=O (configuration not stated) the results were KCNQ1 act inactive, KCNK3 inh inactive, hERG protect 7.6, KCNQ1 inh inactive and KCNK9 inh inactive.
For O=C(c1cc(F)ccc1F)C1CCCN(CCCc2ccccc2)C1 (configuration not stated) the results were KCNQ1 act inactive, KCNK3 inh inactive, hERG protect inactive, KCNQ1 inh inactive and KCNK9 inh inactive.
For O=C1NC(=O)N(c2ccc3c(c2)OCO3)C(=O)/C1=C\c1ccc(-c2ccccc2C(=O)O)o1 the results were KCNQ1 act inactive, KCNK3 inh inactive, hERG protect inactive, KCNQ1 inh inactive and KCNK9 inh inactive.
C=COCCn1c(C)c(C(=O)OCC)c2cc(O)ccc21 was read as KCNQ1 act inactive, KCNK3 inh inactive, Cl transport mod inactive, hERG protect inactive, KCNQ1 inh inactive and KCNK9 inh inactive.
Screening Cc1cccc(OP(=O)(Oc2ccccc2)OC(c2ccccc2)C(F)(F)F)c1 (configuration not stated) returned KCNQ1 act inactive, KCNK3 inh inactive, Cl transport mod inactive, hERG protect inactive, KCNQ1 inh 8 and KCNK9 inh inactive.
Screening COc1ccccc1OCC(=O)N1CCCC(N(C)Cc2ccccc2)C1 (configuration not stated) returned KCNQ1 act inactive, KCNK3 inh inactive, hERG protect inactive, KCNQ1 inh inactive and KCNK9 inh inactive.
Screening COc1cccc(C(=O)C2CCCN(Cc3cnn(C(C)C)c3)C2)c1 (configuration not stated) returned KCNQ1 act inactive, KCNK3 inh inactive, hERG protect inactive, KCNQ1 inh inactive and KCNK9 inh inactive.
Screening CC(C)(C)[C@]1(O)C[C@@H]2OC(=O)C[C@@]23C(=O)O[C@@H]2OC(=O)[C@@H](O)C213 (some centres not stated) returned KCNK3 inh inactive.
Screening Cc1cccn2c(=O)c3c(nc12)N1CCC(Cc2ccccc2)CC1C1(C3)C(=O)N(C)C(=O)N(C)C1=O (configuration not stated) returned KCNQ1 act inactive, KCNK3 inh inactive, hERG protect inactive, KCNQ1 inh inactive and KCNK9 inh -6.6.
CN(C)C(Cc1ccccc1)C(=O)c1cccs1 (configuration not stated) was read as Cl transport mod inactive.
CC(=O)OC(C)(C)/C=C/C(=O)C(C)(O)C1[C@H](O)C[C@@]2(C)C3CC=C4C(CC[C@@H](O)C4(C)C)[C@]3(CO)C(=O)C[C@]12C (some centres not stated) was read as KCNQ1 act 13, KCNK3 inh inactive, hERG protect inactive, KCNQ1 inh inactive and KCNK9 inh inactive.
For O=C1NC(=O)N(c2ccc3c(c2)OCO3)C(=O)/C1=C/c1ccc(N2CCCCC2)o1 the results were KCNQ1 act inactive, KCNK3 inh inactive, hERG protect inactive, KCNQ1 inh 6 and KCNK9 inh -7.7.

Bioassay records as filed in PubChem BioAssay.
